Target: Signal transducer and activator of transcription 3 (Homo sapiens, UniProt P40763)
Assay: Inhibition of IL-6 induced STAT3 transcriptional activity in human HEK293 cells expressing SIE-luc2P preincubated for overnight followed by IL-6 stimulation and measured after 24 hr by Bio-Glo luciferase reagent based microplate reader assay
Summary of the method: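 GloResponse SIE-luc2P HEK-293 cells were seeded at 10,000/well and incubated overnight. STAT3 was activated with IL6 (100 ng/ml) for 24 h, then compound was added for 24 h. Bio-Glo luciferase reagent was added and luminescence read after 5 min. IC50 from three independent experiments, mean ± SD.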

Signal transducer and activator of transcription 3, sequence (P40763 whole entry): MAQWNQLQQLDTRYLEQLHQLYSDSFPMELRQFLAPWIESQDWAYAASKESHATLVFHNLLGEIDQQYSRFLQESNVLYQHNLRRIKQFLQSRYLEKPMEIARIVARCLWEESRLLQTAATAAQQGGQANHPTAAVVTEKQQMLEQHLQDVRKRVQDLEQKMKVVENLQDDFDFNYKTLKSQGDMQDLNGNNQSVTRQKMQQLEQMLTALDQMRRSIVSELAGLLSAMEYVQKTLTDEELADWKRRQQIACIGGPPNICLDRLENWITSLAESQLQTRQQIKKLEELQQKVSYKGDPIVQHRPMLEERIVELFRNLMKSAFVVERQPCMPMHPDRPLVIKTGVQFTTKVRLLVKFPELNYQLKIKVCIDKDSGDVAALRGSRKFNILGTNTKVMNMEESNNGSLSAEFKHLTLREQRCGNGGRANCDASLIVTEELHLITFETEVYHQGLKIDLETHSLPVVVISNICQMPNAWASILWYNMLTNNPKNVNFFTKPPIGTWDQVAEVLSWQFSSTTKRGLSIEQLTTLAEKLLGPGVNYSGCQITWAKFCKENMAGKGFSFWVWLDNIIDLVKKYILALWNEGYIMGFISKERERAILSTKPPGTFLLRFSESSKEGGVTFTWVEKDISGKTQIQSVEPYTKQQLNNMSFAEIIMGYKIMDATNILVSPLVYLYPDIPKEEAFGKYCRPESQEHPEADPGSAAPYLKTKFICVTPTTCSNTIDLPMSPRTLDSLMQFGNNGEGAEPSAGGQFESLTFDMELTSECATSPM

Row | IC50 [µM] | Compound
1 | 15.3 | O=C1CCC(N2C(=O)c3cccc(NCCNC(=O)c4cc5c(o4)C(=O)c4ccccc4C5=O)c3C2=O)C(=O)N1 (stereo not drawn)
2 | 4.6 | O=C1CCC(N2C(=O)c3cccc(NCCCCCNC(=O)c4cc5c(o4)C(=O)c4ccccc4C5=O)c3C2=O)C(=O)N1 (stereo not drawn)
3 | 2.6 | O=C1CCC(N2C(=O)c3cccc(NCCOCCOCCOCCNC(=O)c4cc5c(o4)C(=O)c4ccccc4C5=O)c3C2=O)C(=O)N1 (stereo not drawn)
4 | 2.7 | O=C1CCC(N2C(=O)c3cccc(NCCOCCOCCOCCOCCNC(=O)c4cc5c(o4)C(=O)c4ccccc4C5=O)c3C2=O)C(=O)N1 (stereo not drawn)
5 | 2.5 | O=C1CCC(N2C(=O)c3cccc(NCCOCCOCCOCCOCCOCCOCCNC(=O)c4cc5c(o4)C(=O)c4ccccc4C5=O)c3C2=O)C(=O)N1 (stereo not drawn)
6 | 0.9 | O=C1CCC(N2C(=O)c3cccc(NCCCCCC4CCN(CCNC(=O)c5cc6c(o5)C(=O)c5ccccc5C6=O)CC4)c3C2=O)C(=O)N1 (stereo not drawn)
7 | 4.2 | O=C1CCC(N2C(=O)c3cccc(C#CCCCNC(=O)c4cc5c(o4)C(=O)c4ccccc4C5=O)c3C2=O)C(=O)N1 (stereo not drawn)
8 | 5.7 | O=C1CCC(N2C(=O)c3cccc(OCCCCNC(=O)c4cc5c(o4)C(=O)c4ccccc4C5=O)c3C2=O)C(=O)N1 (stereo not drawn)
9 | 10.9 | O=C1CCC(N2Cc3c(NCCOCCOCCNC(=O)c4cc5c(o4)C(=O)c4ccccc4C5=O)cccc3C2=O)C(=O)N1 (stereo not drawn)
10 | 1.7 | CN1C(=O)CCC(N2C(=O)c3cccc(NCCCCCC4CCN(CCNC(=O)c5cc6c(o5)C(=O)c5ccccc5C6=O)CC4)c3C2=O)C1=O (stereo not drawn)
11 | 11.4 | Cc1ncsc1-c1ccc(CNC(=O)[C@@H]2C[C@@H](O)CN2C(=O)[C@@H](NC(=O)COCCOCCNC(=O)c2cc3c(o2)C(=O)c2ccccc2C3=O)C(C)(C)C)cc1
12 | > 30 | Cc1ncsc1-c1ccc(CNC(=O)[C@@H]2C[C@@H](O)CN2C(=O)[C@@H](NC(=O)COCCNC(=O)c2cc3c(o2)C(=O)c2ccccc2C3=O)C(C)(C)C)cc1
13 | 3.4 | O=C1CCC(N2C(=O)c3ccc(NCCOCCOCCNC(=O)c4cc5c(o4)C(=O)c4ccccc4C5=O)cc3C2=O)C(=O)N1 (stereo not drawn)
